The source made the active and inactive calls. The rule behind the calls is not given here.
How the values were obtained:
[1] = tested on: RAW264.7; experiment: Inhibition of LPS-induced nitric oxide production in mouse RAW264.7 cells at 20 uM after 20 hrs by Griess method; assay type: functional; settings: RAW264.7, 20 h
Outline: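 Cells plated at 1 × 10⁵ cells/mL in 10% FBS-DMEM for 24 h, then given 1% FBS medium with compound at 20 μM plus LPS (1 μg/mL) for 20 h. Supernatant nitrite read by Griess reagent at 570 nm against a sodium nitrite standard. Percent inhibition relative to LPS control, n = 3.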

[2] = tested on: RAW264.7; experiment: Inhibition of sNFkappaB nuclear translocation in LPS-induced mouse RAW264.7 cells at 20 uM pretreated for 30 mins before LPS challenge for 30 mins by Western blotting; assay type: cell-based
Outline: (§1)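 Cells pretreated 30 min with compound at 20 μM, then LPS (1 μg/mL) for 30 min. Cytoplasmic IκB-α and nuclear p65 measured by Western blot. Levels normalized to PARP.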

[3] = tested on: RAW264.7; experiment: Inhibition of I-kappaB-alpha degradation in LPS-induced mouse RAW264.7 cells at 20 uM pretreated for 30 mins before LPS challenge for 30 mins by Western blotting; assay type: cell-based; outline: as §1
[4] = tested on: RAW264.7; experiment: Inhibition of LPS-induced iNOS mRNA expression in mouse RAW264.7 cells at 20 uM pretreated for 6 hrs before LPS challenge by RT-PCR; assay type: functional, cell-based
[5] = tested on: RAW264.7; experiment: Inhibition of LPS-induced COX2 mRNA expression in mouse RAW264.7 cells at 20 uM treated after LPS challenge by RT-PCR; assay type: functional, cell-based
Outline: (§2)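 Cells at 1.8 × 10⁶ per 60 mm dish stimulated 6 h with LPS (1 μg/mL) with or without compound (20 μM). Total RNA taken for RT-PCR of iNOS, COX-2 and β-actin: 25 cycles of 94 °C, 55 °C and 72 °C, 30 s each. Products resolved on 2% agarose.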

[6] = tested on: RAW264.7; experiment: Inhibition of LPS-induced COX2 expression in mouse RAW264.7 cells at 20 uM treated for 20 hrs during LPS activation by Western blot; assay type: functional, cell-based
Outline: (§3)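 RAW 264.7 cells given compound (20 μM) during 20 h LPS (1 μg/mL) activation, then washed and lysed. 20 μg lysate protein run on 8% SDS-PAGE and blotted to PVDF. Probed for iNOS, COX-2 and actin, with ECL detection.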

[7] = tested on: RAW264.7; experiment: Inhibition of LPS-induced iNOS mRNA expression in mouse RAW264.7 cells at 20 uM treated after LPS challenge by RT-PCR; assay type: functional, cell-based; outline: as §2
[8] = tested on: RAW264.7; experiment: Inhibition of LPS-induced nitric oxide production in mouse RAW264.7 cells after 20 hrs by Griess method; assay type: functional, cell-based; settings: RAW264.7, 20 h
Outline: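 Cells plated at 1 × 10⁵ cells/mL in 10% FBS-DMEM for 24 h, then switched to 1% FBS medium. Incubated 20 h with LPS (1 μg/mL) with or without compound. Supernatant nitrite read with Griess reagent, 10 min at room temperature, absorbance 570 nm, against a sodium nitrite standard. IC₅₀ from dose–response curve.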

[9] = tested on: RAW264.7; experiment: Inhibition of LPS-induced iNOS expression in mouse RAW264.7 cells at 20 uM treated for 20 hrs during LPS activation by Western blot; assay type: functional, cell-based; outline: as §3
[10] = tested on: RAW264.7; experiment: Inhibition of LPS-induced COX2 mRNA expression in mouse RAW264.7 cells at 20 uM pretreated for 6 hrs before LPS challenge by RT-PCR; assay type: functional, cell-based

Row | IC50 [8] | SMILES | inhibition at 20 µM [1] | further results
1 | – | Cc1ccc(COc2cccc3scnc23)cc1 | 10.4% | –
2 | 4.2 µM | COc1ccc2[nH]cc(CC(=O)Nc3cccc(COc4cccc5scnc45)c3)c2c1 | 75.9% | inhibition [2]: Active; inhibition [3]: Active; inhibition [4]: Active; inhibition [5]: inactive; inhibition [6]: Active; inhibition [7]: inactive; inhibition [9]: Active; inhibition [10]: Active
3 | – | Nc1cccc(COc2cccc3scnc23)c1 | 32.9% | –
4 | – | Nc1nc2c(O)cccc2s1 | 11.4% | –
5 | 17.2 µM | c1ccc(CNc2ccccc2COc2cccc3scnc23)cc1 | 55.8% | inhibition [2]: Active; inhibition [3]: Active; inhibition [4]: Active; inhibition [5]: inactive; inhibition [6]: Active; inhibition [7]: inactive; inhibition [9]: Active; inhibition [10]: Active
6 | 72.3 µM | O=C(Cc1ccc2c(c1)OCO2)Nc1ccccc1COc1cccc2scnc12 | 32.5% | –
7 | 23.6 µM | O=C(Cc1ccc2c(c1)OCO2)Nc1cccc(COc2cccc3scnc23)c1 | 58.9% | –
8 | – | Cc1ccc(COc2cccc3sc(N)nc23)cc1 | 14.4% | –
9 | – | COc1ccc2[nH]cc(CC(=O)Nc3ccccc3COc3cccc4scnc34)c2c1 | 36.4% | –
10 | – | COc1ccc(/C=C/C(=O)Nc2ccccc2COc2cccc3scnc23)cc1OC | 44.7% | –
11 | – | c1ccc(COc2cccc3scnc23)cc1 | 12.3% | –
12 | – | CS(=O)(=O)Nc1ccccc1COc1cccc2scnc12 | 0.4% | –
13 | – | CC(=O)Nc1ccccc1COc1cccc2scnc12 | 3.7% | –
14 | – | Nc1ccccc1COc1cccc2scnc12 | 15.2% | –
15 | – | COc1cccc2scnc12 | 18.6% | –
16 | 21.2 µM | O=C(Cc1ccc2c(c1)OCO2)N(Cc1ccccc1)c1ccccc1COc1cccc2scnc12 | 54.9% | –
17 | 20.9 µM | COc1ccc(/C=C/C(=O)N(Cc2ccccc2)c2ccccc2COc2cccc3scnc23)cc1OC | 39.8% | inhibition [2]: Active; inhibition [3]: Active; inhibition [4]: Active; inhibition [5]: inactive; inhibition [6]: Active; inhibition [7]: inactive; inhibition [9]: Active; inhibition [10]: Active
18 | – | COc1ccc(CCC(=O)Nc2ccccc2COc2cccc3scnc23)cc1OC | 11.6% | –
19 | – | Oc1cccc2scnc12 | 8.6% | –

Source: ChEMBL document CHEMBL1268829, “Design, synthesis and activity of benzothiazole-based inhibitors of NO production in LPS-activated macrophages” (Bioorg Med Chem Lett, 2010)
